Data from ChEMBL document CHEMBL2346583, “Synthesis of new fluorinated, 2-substituted 5-pyrrolidinylsulfonyl isatin derivatives as caspase-3 and caspase-7 inhibitors: nonradioactive counterparts of putative PET-compatible apoptosis imaging agents” (Bioorg Med Chem, 2013).

Legend:
[1] = target: T1, Caspase-7 (Homo sapiens, UniProt P55210); assay: Inhibition of human recombinant caspase 7 assessed as decrease in AMC release using Ac-Asp-Glu-Val-Asp-AMC as substrate preincubated with enzyme for 10 mins prior to substrate addition measured after 10 mins by fluorescence microplate analysis
T1 sequence (P55210 whole entry): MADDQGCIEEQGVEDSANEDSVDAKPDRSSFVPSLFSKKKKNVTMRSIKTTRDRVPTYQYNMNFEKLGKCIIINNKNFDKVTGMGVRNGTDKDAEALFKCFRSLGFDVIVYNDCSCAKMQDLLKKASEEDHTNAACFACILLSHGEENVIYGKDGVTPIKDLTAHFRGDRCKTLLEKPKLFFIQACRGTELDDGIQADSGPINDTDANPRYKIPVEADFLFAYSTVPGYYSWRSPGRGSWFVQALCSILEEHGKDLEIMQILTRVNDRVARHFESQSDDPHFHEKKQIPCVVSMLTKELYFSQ
Procedure, shortened: (§1)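 Recombinant human caspase at 0.5 units per assay (defined as 500 pmol substrate converted in 60 min), diluted in reaction buffer. Compounds in DMSO, tested at final concentrations from 500 µM down to 5 pM in tenfold steps. Enzyme and compound pre-incubated for 10 min at 37 °C. AMC peptide substrate then added to a final 10 µM and reacted for 10 min. IC50 obtained by nonlinear regression.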

[2] = target: T2, Caspase-1 (Homo sapiens, UniProt P29466); assay: Inhibition of human recombinant caspase 1 assessed as decrease in AMC release using Ac-Tyr-Val-Ala-Asp-AMC as substrate preincubated with enzyme for 10 mins prior to substrate addition measured after 10 mins by fluorescence microplate analysis; procedure, shortened: as §1
T2 sequence (P29466 whole entry): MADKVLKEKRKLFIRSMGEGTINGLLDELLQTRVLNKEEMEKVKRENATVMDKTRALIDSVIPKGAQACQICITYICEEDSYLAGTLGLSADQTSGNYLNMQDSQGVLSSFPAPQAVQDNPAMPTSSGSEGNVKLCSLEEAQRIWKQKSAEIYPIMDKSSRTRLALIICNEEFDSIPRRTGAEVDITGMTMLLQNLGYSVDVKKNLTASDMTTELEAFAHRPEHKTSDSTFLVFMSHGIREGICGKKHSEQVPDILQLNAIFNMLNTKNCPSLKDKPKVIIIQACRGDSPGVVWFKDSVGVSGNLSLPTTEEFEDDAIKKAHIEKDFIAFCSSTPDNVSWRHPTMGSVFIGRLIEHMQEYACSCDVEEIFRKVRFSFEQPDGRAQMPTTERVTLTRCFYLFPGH

[3] = target: T3, Caspase-6 (Homo sapiens, UniProt P55212); assay: Inhibition of human recombinant caspase 6 assessed as decrease in AMC release using Ac-Val-Glu-Ile-Asp-AMC as substrate preincubated with enzyme for 10 mins prior to substrate addition measured after 10 mins by fluorescence microplate analysis; procedure, shortened: as §1
T3 sequence (P55212 whole entry): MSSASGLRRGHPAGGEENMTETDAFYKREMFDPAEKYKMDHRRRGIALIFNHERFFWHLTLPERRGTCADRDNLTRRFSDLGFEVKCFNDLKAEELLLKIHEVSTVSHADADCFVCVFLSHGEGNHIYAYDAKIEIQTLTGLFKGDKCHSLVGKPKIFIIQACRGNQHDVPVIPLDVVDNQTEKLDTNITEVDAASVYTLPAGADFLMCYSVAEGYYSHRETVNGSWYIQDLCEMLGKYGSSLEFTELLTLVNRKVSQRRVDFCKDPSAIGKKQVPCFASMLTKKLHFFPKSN

[4] = target: T4, Caspase-3 (Homo sapiens, UniProt P42574); assay: Inhibition of human recombinant caspase 3 assessed as decrease in AMC release using Ac-Asp-Glu-Val-Asp-AMC as substrate preincubated with enzyme for 10 mins prior to substrate addition measured after 10 mins by fluorescence microplate analysis; procedure, shortened: as §1
T4 sequence (P42574 whole entry): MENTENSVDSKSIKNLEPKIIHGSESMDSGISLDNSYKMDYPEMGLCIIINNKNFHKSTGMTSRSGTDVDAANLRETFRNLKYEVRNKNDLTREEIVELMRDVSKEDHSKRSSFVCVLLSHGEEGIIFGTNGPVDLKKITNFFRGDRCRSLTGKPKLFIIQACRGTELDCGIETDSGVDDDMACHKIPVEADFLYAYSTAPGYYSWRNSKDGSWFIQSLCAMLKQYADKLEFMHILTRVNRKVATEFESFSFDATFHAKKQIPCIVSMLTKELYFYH

In the case of COCC[C@@H]1CCCN1S(=O)(=O)c1ccc2c(c1)C(=O)C(=O)N2, the IC50 [1] is reported as 540 nM, the IC50 [2] is reported as 12100 nM and the IC50 [3] is reported as over 500000 nM. For the same molecule, the IC50 [4] was 349 nM.
With CCCCN1C(=O)C(=O)c2cc(S(=O)(=O)N3CCC[C@H]3CCOC)ccc21 the IC50 [1] was 24.6 nM, the IC50 [2] was 15500 nM and the IC50 [3] was over 500000 nM. The IC50 [4] was 94.3 nM.
Molecule COCC[C@@H]1CCCN1S(=O)(=O)c1ccc2c(c1)C(=O)C(=O)N2CCCCF has an IC50 [1] of 12.3 nM, an IC50 [2] of 7340 nM and an IC50 [3] of 1030 nM. The IC50 [4] was 92.3 nM.
With CCOC[C@@H]1CCCN1S(=O)(=O)c1ccc2c(c1)C(=O)C(=O)N2 the IC50 [1] was 13.2 nM, the IC50 [2] was over 500000 nM and the IC50 [3] was over 500000 nM. The IC50 [4] was 1120 nM.
For CCCCN1C(=O)C(=O)c2cc(S(=O)(=O)N3CCC[C@H]3COCC)ccc21, the IC50 [1] was 64.6 nM, the IC50 [2] was 18400 nM and the IC50 [3] was 2610 nM. It also gave an IC50 [4] of 25.6 nM.
Work on CCOC[C@@H]1CCCN1S(=O)(=O)c1ccc2c(c1)C(=O)C(=O)N2CCCCF yielded an IC50 [1] of 218 nM, an IC50 [2] of over 500000 nM and an IC50 [3] of over 500000 nM. It also gave an IC50 [4] of 365 nM.
With O=C1Nc2ccc(S(=O)(=O)N3CCC[C@H]3COCCF)cc2C1=O the IC50 [1] was 1330 nM, the IC50 [2] was 18400 nM and the IC50 [3] was over 500000 nM. For the same molecule, the IC50 [4] was 346 nM.
For CCCCN1C(=O)C(=O)c2cc(S(=O)(=O)N3CCC[C@H]3COCCF)ccc21, the IC50 [1] was 39.6 nM, the IC50 [2] was 24700 nM and the IC50 [3] was over 500000 nM. For the same molecule, the IC50 [4] was 4.79 nM.
O=C1C(=O)N(CCCCF)c2ccc(S(=O)(=O)N3CCC[C@H]3COCCF)cc21 showed an IC50 [1] of 9.68 nM, an IC50 [2] of 45800 nM and an IC50 [3] of over 500000 nM. It also gave an IC50 [4] of 74.3 nM.
With O=C1Nc2ccc(S(=O)(=O)N3CCC[C@H]3COCC(F)(F)F)cc2C1=O the IC50 [1] was 1420 nM, the IC50 [2] was 14700 nM and the IC50 [3] was over 500000 nM. For the same molecule, the IC50 [4] was 1060 nM.
CCCCN1C(=O)C(=O)c2cc(S(=O)(=O)N3CCC[C@H]3COCC(F)(F)F)ccc21 showed an IC50 [1] of 7.47 nM, an IC50 [2] of 25900 nM and an IC50 [3] of over 500000 nM. For the same molecule, the IC50 [4] was 46.8 nM.
O=C1C(=O)N(CCCCF)c2ccc(S(=O)(=O)N3CCC[C@H]3COCC(F)(F)F)cc21 gave an IC50 [1] of 265 nM, an IC50 [2] of 30700 nM and an IC50 [3] of over 500000 nM. It also gave an IC50 [4] of 149 nM.
Molecule COCCCC1CCCN1S(=O)(=O)c1ccc2c(c1)C(=O)C(=O)N2 (racemic) has an IC50 [1] of 125 nM, an IC50 [2] of 11600 nM and an IC50 [3] of over 500000 nM. It also gave an IC50 [4] of 1580 nM.
With CCCCN1C(=O)C(=O)c2cc(S(=O)(=O)N3CCCC3CCCOC)ccc21 (racemic) the IC50 [1] was 515 nM, the IC50 [2] was over 500000 nM and the IC50 [3] was over 500000 nM. The IC50 [4] was 170 nM.
COCCCC1CCCN1S(=O)(=O)c1ccc2c(c1)C(=O)C(=O)N2CCCCF (racemic) was tested, and the IC50 [1] was 33.7 nM, the IC50 [2] was over 500000 nM and the IC50 [3] was over 500000 nM. For the same molecule, the IC50 [4] was 184 nM.
